Screening data: PubChem BioAssay, Sanford-Burnham Center for Chemical Genomics
In the library only some 2% were active in any assay of this set; here they are far more common.
LMPTP block = LMPTP phosphatase inhibitors, primary screen, biochemical, fluorescence intensity, uHTS; recombinant LMPTP-A, OMFP fluorogenic substrate; 360,000 tested, 0.22% active; inhibition, % at 20 µM; Low molecular weight phosphotyrosine protein phosphatase (Homo sapiens), P24666;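 active = compounds that cut the enzyme signal by at least half of the control window in the single-dose screen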
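Test system – LMPTP-A phosphatase enzyme · Quantity – 0.625 nM LMPTP-A final · Reagent – OMFP substrate, 400 µM final · Dosing – one test concentration per compound, 20 µM, with 3% DMSO overall · Timing – 50 min enzyme reaction at room temperature, protected from light · Detection – fluorescence intensity · Controls – substrate-only low control, DMSO enzyme-plus-substrate high control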
Scp1 inh = Scp-1 phosphatase inhibitors, primary screen, biochemical, colorimetric, uHTS; Recombinant Scp1, phosphopeptide, malachite green phosphate absorbance; inhibition, % at 20 µM; 340,000 tested, 0.88% active; Carboxy-terminal domain RNA polymerase II polypeptide A small phosphatase 1 (Homo …;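 active = inhibition above about 50% at 20 µM, limit read from the data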
Target sequence (Q9GZU7 76-261 limits assumed): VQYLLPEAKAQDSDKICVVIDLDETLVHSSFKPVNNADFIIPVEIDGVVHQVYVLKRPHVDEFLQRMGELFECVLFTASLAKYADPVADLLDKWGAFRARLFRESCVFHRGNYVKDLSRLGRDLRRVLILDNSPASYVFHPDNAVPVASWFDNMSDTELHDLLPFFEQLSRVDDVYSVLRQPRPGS
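Material: truncated SCP-1 phosphatase (76-261aa) / Buffer or medium: 50 mM Tris acetate pH 5.5, 0.005% Tween-20, 10 mM MgCl2 / Compound dosing: one concentration, 20 µM, with 1.0% DMSO / Incubation: 45 min room-temperature reaction, 5 min colour, 30 min stabiliser / Detection: colorimetric free-phosphate detection, absorbance 630 nm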
Rpn11 inh = Rpn11 (PSMD14) deubiquitinase inhibitors, primary screen, biochemical, fluorescence polarization, uHTS; 360,000 tested, 0.59% active; 26S proteasome non-ATPase regulatory subunit 14 (Homo sapiens), O00487; human 26S proteasome, Ub4-pepOG fluorescence polarization; 20S core pre-blocked with epoxomicin; inhibition, % at 20 µM;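 active = inhibition at 20 µM, scaled to each plate's controls, above about 33%, limit read from the data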
STEP inh = STEP phosphatase inhibitors, primary screen, biochemical, fluorescence intensity, uHTS | Tyrosine-protein phosphatase non-receptor type 5 (Homo sapiens), P54829 | recombinant STEP, OMFP fluorogenic substrate | inhibition, % at 20 µM | 360,000 tested, 0.25% active;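 active = inhibition at 20 µM, scaled per plate between control wells, above about 37%, limit read from the data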
Target sequence (P54829 whole entry, looked up): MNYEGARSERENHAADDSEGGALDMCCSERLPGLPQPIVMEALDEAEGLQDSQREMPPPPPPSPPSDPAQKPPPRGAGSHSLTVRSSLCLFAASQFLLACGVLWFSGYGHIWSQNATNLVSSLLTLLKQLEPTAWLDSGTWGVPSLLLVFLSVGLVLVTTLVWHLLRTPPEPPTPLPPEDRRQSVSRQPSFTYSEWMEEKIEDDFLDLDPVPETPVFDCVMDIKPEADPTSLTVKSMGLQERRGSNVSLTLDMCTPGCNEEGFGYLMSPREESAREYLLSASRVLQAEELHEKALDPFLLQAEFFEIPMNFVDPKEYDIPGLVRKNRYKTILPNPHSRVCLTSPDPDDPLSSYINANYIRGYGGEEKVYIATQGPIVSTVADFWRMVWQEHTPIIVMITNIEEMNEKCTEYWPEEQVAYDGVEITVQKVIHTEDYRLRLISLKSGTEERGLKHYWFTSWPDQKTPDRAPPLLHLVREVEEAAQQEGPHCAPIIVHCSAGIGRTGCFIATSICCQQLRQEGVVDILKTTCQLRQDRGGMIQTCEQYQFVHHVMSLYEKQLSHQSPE
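medium = Bis-Tris buffer pH 6.0, 2.5 mM DTT, 0.005% Tween 20 | test system = STEP (striatal-enriched tyrosine phosphatase) enzyme, cell-free | measure = normalized % inhibition | compound dosing = 20 µM, 1% DMSO | also added = 25 µM OMFP | schedule = reaction 20 min, ambient temperature | measured by = fluorescence read at 480 nm ex / 540 nm em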
DNMT1 block = human DNMT1 methyltransferase inhibitors, primary screen, biochemical, molecular beacon, fluorescence, HinP1I cleavage, uHTS; DNA (cytosine-5)-methyltransferase 1 (Homo sapiens), P26358; inhibition (reported as % activation of signal), % at 10 µM; 360,000 tested, 0.83% active; AID 588458, 2011; in the data active = inhibition above about 50%
Hits are given with their value; 0 = inactive; - = no result given; + = active, no number.

SMILES | LMPTP block | Scp1 inh | Rpn11 inh | STEP inh | DNMT1 block
COc1ccccc1Nc1nn2c(=O)c3ccc(C(=O)NCc4cccnc4)cc3nc2s1 | 0 | - | 0 | 0 | 50.8
COC1=C(Br)C(=O)c2ncccc2C1=O | 0 | 0 | 0 | 0 | 91.4
CCn1cc(C(=O)O)c(=O)c2cc(F)c(N3CCN(C(=S)NC(=O)c4cc(OC)cc(OC)c4)CC3)cc21 | 62.6 | 0 | 0 | 0 | 0
Cc1ccccc1OCC(=O)Nc1ccccc1NC(=O)c1ccco1 | 0 | 0 | 0 | 0 | 0
CC(=O)C1CCC2C3CC=C4CC(SC(=N)N)CCC4(C)C3CCC12C (stereo unspecified) | 63 | 0 | 0 | 0 | 0
Cc1ccc(CNC(=O)CCS(=O)(=O)c2ccc(Cl)cc2)cc1 | 0 | 0 | 0 | 0 | 0
N#C/C(=C\c1ccc(OCc2ccccc2)cc1)C(=O)Nc1ccc(C(=O)O)cc1 | - | 85.5 | - | - | -
CN(Cc1c(C(=O)N/N=C/c2cccc(O)c2)nnn1-c1nonc1N)C1CCCCC1 | 0 | 0 | 0 | 0 | 0
CCCCc1cc(=O)oc2cc(OCC(=O)NCCN3CCOCC3)ccc12 | 0 | 0 | 0 | 0 | 0
O=C(O)c1cc(N2N=C(C(F)(F)F)/C(=C/C=C/c3ccco3)C2=O)ccc1Cl | 77.6 | 68.8 | - | 93.5 | 83.9
N#Cc1c(NC(=O)CSc2nnc(-c3ccccc3)o2)sc2c1CCCC2 | 76.8 | 0 | 0 | 0 | 0
Cc1cc(C)c(NC(=O)CS(=O)CC(=O)Nc2ccc(N3CCOCC3)cc2)c(C)c1 (stereo unspecified) | 0 | 0 | 0 | 0 | 0
COc1ccc(S(=O)(=O)c2c(N)n(Cc3ccco3)c3nc4ccccc4nc23)cc1 | 49 | 0 | 0 | 0 | 98
O=C(NC1CCCC1)c1ccc2nc(-c3ccco3)c(-c3ccco3)nc2c1 | 56.5 | 79.4 | 0 | 0 | 113.5
O=C(O)CCN1C(=O)/C(=C\c2ccc(-c3nc4ccccc4s3)o2)SC1=S | 0 | 63.0 | + | 79.0 | 109.0
CCCCNC(=O)C1(C)CCCCN1C(=O)c1ccc2c(c1)C(C)(C)CCC2(C)C (stereo unspecified) | 0 | - | 0 | 0 | 0
COc1ccc(-c2nnc3ccc(SCC(=O)NCc4ccco4)nn23)cc1 | 0 | 0 | 0 | 0 | 0
Cc1nc2[nH]c(=S)[nH]c(=O)c2nc1C | 0 | 0 | 0 | 0 | 0
CCCCn1c(N)c(N(CCOC)C(=O)c2ccc(Cl)c(S(=O)(=O)N3CCCCC3)c2)c(=O)[nH]c1=O | 0 | 0 | 0 | 0 | 0
Oc1c(CN2CCOCC2)cc(CN2CCOCC2)c(O)c1O | 0 | 0 | 0 | 0 | 57.5
CC(=O)Nc1ccc(NC(=O)C2CC(=O)N(Cc3ccccc3)C2)cc1 (stereo unspecified) | 0 | 0 | 0 | 0 | 0
CCCCn1c(NC(=O)c2ccccc2Cl)c(C#N)c2nc3ccccc3nc21 | 0 | 0 | 0 | 0 | 75.7
CC[n+]1ccc(/C=C/c2ccc(N(C)C)cc2)c2ccccc21 | 0 | 0 | 0 | 0 | 0
CCCCNc1ccc2c3c(cccc13)C(=O)N(CCCC)C2=O | 0 | 0 | 0 | 0 | 60.6
CCN1C(=O)c2cccc3c(N)ccc(c23)C1=O | 0 | 0 | 0 | 0 | 123.8
SMILES | LMPTP block | Scp1 inh | Rpn11 inh | STEP inh | DNMT1 block
CC1CCc2c(sc(NC(=O)CSc3nnc(-c4ccccc4)o3)c2C#N)C1 (stereo unspecified) | 65.5 | 0 | 0 | 0 | 0
C[C@H](CO)N1C[C@H](C)[C@@H](CN(C)S(=O)(=O)c2ccccc2)Oc2ccc(NC(=O)c3ccncc3)cc2C1=O | 0 | 0 | 0 | 0 | 0
N=C1CCC(=N)c2c1c(O)c1ccccc1c2O | 0 | 0 | 0 | 0 | 75.6
c1ccc2c(c1)ncn2-c1cncnc1 | 0 | - | 0 | 0 | 0
C#CCOCCOCCOCCNc1nc(N2CCN(C(=O)CCCCCCCCCCNC(=O)[C@H]([C@@H](C)CC)n3cc(CCCCN=C(N)N)nn3)CC2)nc(N2CCN(C(=O)CCCCCCCCCCNC(=O)[C@H](CO)n3cc(CCCCCN)nn3)CC2)n1 | 0 | 0 | 75 | 0 | 0
CNc1nc(-c2ccccc2)[n+](-c2ccc(C)cc2)s1 | 0 | 82.9 | 0 | 0 | 0
C[n+]1ccccc1/C=C/c1cc(Br)ccc1O | 0 | 0 | 0 | 0 | 0
O=C(O)c1ccc2c(=O)n3c(nc2c1)/C(=C/c1cccc(O)c1)CC3 | 0 | 0 | 0 | 0 | 0
O=C(Nc1ccc2nn(-c3ccccc3)nc2c1)c1ccc2c(c1)OCCO2 | 0 | 0 | 0 | 0 | 0
CCCCCC(=O)Nc1cc(S(=O)(=O)O)cc2cc(S(=O)(=O)O)cc(O)c12 | 95.7 | 101.9 | 0 | 98.9 | 0
Cn1c(N)c(C(=O)COC(=O)C2Cc3ccccc3CN2S(C)(=O)=O)c(=O)n(C)c1=O (stereo unspecified) | 0 | - | 0 | 0 | 0
C=CCn1c(SCC(=O)NCC2CCCO2)nc2scc(-c3ccccc3)c2c1=O (stereo unspecified) | 0 | 0 | 0 | 0 | 0
O=C(Nc1nc2c(Br)cc(Br)cc2c(=O)s1)c1ccco1 | 0 | 93.4 | 0 | 0 | 0
CCOC(=O)c1cccnc1SCC(=O)Nc1ccc(C)cc1 | 0 | 0 | 0 | 0 | 0
Cc1coc(C)c1C(=O)Nc1ccc2ccccc2c1 | 0 | 0 | 0 | 0 | 0
COc1cccc(OC)c1-c1nn2c(-c3cc(-c4ccccc4)n[nH]3)nnc2s1 | 56.2 | 90.3 | 0 | 0 | 0
Cc1cc(-c2csc(NC(=O)c3ccc(=O)[nH]c3)n2)c(C)n1Cc1ccco1 | 63 | 0 | 0 | 0 | 74
O=C(NCCC1=CCCCC1)C(=O)NCc1ccccc1 | 0 | 0 | 0 | 0 | 0
O=C(NCc1ccc(Cl)c(Cl)c1)c1cc(C2CCCCN2C(=O)c2cccs2)on1 (stereo unspecified) | 0 | - | 0 | 0 | 0
CCCCNc1c(-c2ccc(OC)c(SC3CCCCC3)c2)nc2cc(C)ccn12 | 0 | 0 | 0 | 0 | 0
COc1cc(Cl)ccc1OC1(C)CCN(Cc2cccc(OC)c2OC)C1 (stereo unspecified) | 0 | - | 0 | 0 | 0
CC(C)S(=O)(=O)c1csc(C(=O)Nc2ccc(F)cc2)c1N | 0 | 91.6 | 0 | 0 | 0
CC(C)c1nc(SCC(=O)Nc2ccc(C(=O)O)cc2)c2c3c(sc2n1)CCCC3 | 53 | 0 | 0 | 0 | 0
CSC1=N/C(=C\c2ccccc2Cl)C(=O)N1N(C)C | 0 | 0 | 0 | 0 | 0
Cc1cc(O)cc(C)c1NS(=O)(=O)c1ccc2ccccc2c1 | 0 | 0 | 0 | 0 | 0
CCOC(=O)C1C(=O)NC(SCC(=O)Nc2nccs2)=C(C#N)C1c1ccccc1OCC (stereo unspecified) | 0 | 0 | 61 | 0 | 0
COCCNC(=O)C1CC(=O)N(c2ccc(OC)cc2)C1c1ccc(OC)cc1 (stereo unspecified) | 0 | 0 | 0 | 0 | 0
Cc1sc2ncnc(SCC(=O)NC(C)(C)C)c2c1C | 0 | 0 | 0 | 0 | 0
O=C(NCCc1ccccc1)c1ccc(-c2ccc(F)c(F)c2)c2ccoc12 | 0 | - | 0 | 0 | 0
CCC1(c2ccccc2)NC(=O)N(CC(=O)NCc2ccncc2)C1=O (stereo unspecified) | 0 | 0 | 0 | 0 | 0
